Results taken from ChEMBL document CHEMBL1137539, “Synthesis and in vitro evaluation of 5-arylidene-3-hydroxyalkyl-2-phenylimino-4-thiazolidinones with antidegenerative activity on human chondrocyte cultures” (Bioorg Med Chem, 2007).
Active and inactive are the calls of the source. The rule behind the calls is not given here.

Assays:
[1] = Toxicity in human articular chondrocytes assessed as reduction of tetrazolium salt metabolism after 120 hrs by MTT assay; format: cell-based
Outline: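 Enzymatically isolated human articular chondrocytes were treated with compound (10, 50, 100 µg/mL) plus IL-1β (10 ng/mL). Viability was measured at 120 h by MTT cleavage by mitochondrial dehydrogenases and read as absorbance, mean with SEM.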

Homo sapiens [2] = species on record: Homo sapiens; assay: Inhibition of IL1-beta induced nitrite production in human articular chondrocytes at 10 ug/ml after 120 hrs; format: functional, cell-based
Homo sapiens [3] = species on record: Homo sapiens; assay: Inhibition of IL1-beta induced nitrite production in human articular chondrocytes at 50 ug/ml after 120 hrs; format: functional, cell-based
Homo sapiens [4] = species on record: Homo sapiens; assay: Inhibition of IL1-beta induced nitrite production in human articular chondrocytes at 100 ug/ml after 120 hrs; format: functional, cell-based
Homo sapiens [5] = species on record: Homo sapiens; assay: Inhibition of IL1-beta induced PGE2 production in human articular chondrocytes at 10 ug/ml to 100 ug/ml; format: functional, cell-based
Outline: (§1)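 Human articular chondrocytes came from cartilage taken at femoral neck fracture surgery and were isolated by enzymatic digestion. After 24 h in culture they were exposed to compound (10, 50, 100 µg/mL) with IL-1β (10 ng/mL). Supernatant was collected at 120 h and PGE2 was quantified by enzyme immunoassay (detection limit 1 pg/mL). Values are means with SEM.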

[6] = Inhibition of IL1-beta induced glycosaminoglycans depletion in human articular chondrocytes at 100 ug/ml; format: functional
Outline: (§2)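 Cartilage from femoral neck fracture patients was digested enzymatically to give chondrocytes. After 24 h the cells received compound at 10, 50 and 100 µg/mL together with IL-1β at 10 ng/mL. Total GAGs released into the medium were measured at 120 h and expressed as µg/mL, mean with SEM.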

Homo sapiens [7] = species on record: Homo sapiens; assay: Inhibition of IL1-beta induced glycosaminoglycans depletion in human articular chondrocytes 10 ug/ml to 100 ug/ml; format: functional, cell-based; outline: as §2
Homo sapiens [8] = species on record: Homo sapiens; assay: Inhibition of IL1-beta induced MMP3 secretion in human articular chondrocytes at 10 ug/ml to 100 ug/ml; format: functional, cell-based
Outline: (§3)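 Chondrocytes were isolated from human articular cartilage taken at femoral neck fracture surgery, by sequential hyaluronidase, pronase and collagenase digestion, then cultured. After 24 h they were treated with test compound (10, 50 and 100 µg/mL) plus IL-1β (10 ng/mL). Supernatants were collected at 120 h and MMP-3 was measured by ELISA (detection limit 1 ng/mL). Values are means with SEM.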

[9] = Inhibition of IL1-beta induced PGE2 production in human articular chondrocytes at 100 ug/ml; format: functional; outline: as §1
[10] = Inhibition of IL1-beta induced MMP3 secretion in human articular chondrocytes at 100 ug/ml; format: functional; outline: as §3

SMILES | Activity [1] | Activity (Homo sapiens [2]) | Activity (Homo sapiens [3]) | Activity (Homo sapiens [4]) | Activity (Homo sapiens [5]) | Activity [6] | Activity (Homo sapiens [7]) | Activity (Homo sapiens [8]) | Activity [9] | Activity [10]
CSc1ccc(/C=C2\S/C(=N\c3ccccc3)N(CCO)C2=O)cc1 | Non-toxic | Active | Active | Active | Active | 339000 ng/mL | – | – | – | –
COc1ccc(/C=C2\S/C(=N\c3ccccc3)N(CCCO)C2=O)cc1 | Non-toxic | Active | Active | Active | Active | – | Active | Active | – | –
CS(=O)(=O)c1ccc(/C=C2\S/C(=N\c3ccccc3)N(CCCO)C2=O)cc1 | Non-toxic | Active | Active | Active | – | – | Active | – | 53.22 ng/mL | –
COc1cccc(/C=C2\S/C(=N\c3ccccc3)N(CCO)C2=O)c1 | Non-toxic | Active | Active | Active | Active | – | Active | – | – | –
COc1cccc(/C=C2\S/C(=N\c3ccccc3)N(CCCO)C2=O)c1 | Non-toxic | Active | Active | Active | Active | – | Active | – | – | –
O=C1/C(=C/c2ccc(Cl)cc2)S/C(=N\c2ccccc2)N1CCO | Non-toxic | Active | Active | Active | Active | – | Active | – | – | –
CCCN1C(=O)/C(=C/c2cccc(OC)c2)S/C1=N\c1ccccc1 | – | Active | Active | Active | Active | – | – | – | – | –
COc1ccc(/C=C2\S/C(=N\c3ccccc3)N(CCO)C2=O)cc1 | Non-toxic | Active | Active | Active | Active | – | Active | – | – | –
CS(=O)(=O)c1ccc(/C=C2\S/C(=N\c3ccccc3)N(CCO)C2=O)cc1 | Non-toxic | Active | Active | Active | Active | – | Active | – | – | –
COc1ccc2c(c1)c(CC(=O)O)c(C)n2C(=O)c1ccc(Cl)cc1 [INDOMETHACIN] | – | – | – | – | – | – | – | – | – | 62.64 ng/mL
O=C1/C(=C/c2ccc(Cl)cc2)S/C(=N\c2ccccc2)N1CCCO | Non-toxic | Active | Active | Active | Active | – | Active | – | – | –
CSc1ccc(/C=C2\S/C(=N\c3ccccc3)N(CCCO)C2=O)cc1 | Non-toxic | Active | Active | Active | Active | – | Active | – | – | –
